Laboratory results reported in ChEMBL document CHEMBL1157760, “Design, synthesis and anticancer activities of stilbene-coumarin hybrid compounds: Identification of novel proapoptotic agents” (Bioorg Med Chem, 2010).
Values belong to the compound of their own block, whether it stands above or below them. Calls of active or inactive are those of the source. No cut-off for these calls is given here.

How the values were obtained:
NCI-H460 [1] = test: Antiproliferative activity against human H460 cells after 72 hrs; type: functional, cell-based; details: NCI-H460, 72 h
Summary of the method: (§1)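 Growth inhibition: log-phase tumour cells seeded in duplicate, drug added 24 h after seeding, cells harvested 72 h after exposure and counted with a cell counter. IC50 taken as concentration giving 50% fewer cells than untreated control.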

[2] = Antiproliferative activity against human JR8 cells after 72 hrs; type: functional, cell-based; details: JR8, 72 h; summary of the method: as §1
NCI-H460 [3] = test: Induction of apoptosis in human H460 cells at 0.3 to 3 uM after 72 hrs by TUNEL assay; type: functional, cell-based
Summary of the method: (§2)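 H460 cells exposed 72 h to drug. Floating plus adherent cells fixed in 4% paraformaldehyde for 60 min at room temperature, then resuspended in ice-cold PBS. Fluorescein in situ cell-death (TUNEL) kit used and cells read by flow cytometry. Result given as percent TUNEL-positive cells against untreated control.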

A-431 = test: Antiproliferative activity against human A431 cells after 72 hrs; type: functional, cell-based; details: A-431, 72 h; summary of the method: as §1
NCI-H460 [4] = test: Upregulation of cyclin B1 protein expression in human H460 cells at 3 uM after 24 hrs by Western blot analysis; type: functional, cell-based
Summary of the method: (§3)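 After 24 h drug exposure, H460 cells rinsed twice in ice-cold PBS with 0.1 mM sodium orthovanadate and lysed in hot sample buffer. Protein quantified, separated by SDS-PAGE, transferred to nitrocellulose, probed with primary antibodies and HRP secondaries, and detected by enhanced chemiluminescence. Actin served as loading control.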

NCI-H460 [5] = test: Increase in CDKp21 protein expression in human H460 cells at 3 uM after 24 hrs by Western blot analysis; type: functional, cell-based; summary of the method: as §3
NCI-H460 [6] = test: Upregulation of p34CDC2 protein expression in human H460 cells at 3 uM after 24 hrs by Western blot analysis; type: functional, cell-based; summary of the method: as §3
NCI-H460 [7] = test: Induction of apoptosis in human H460 cells at 10 to 20 uM after 72 hrs by TUNEL assay; type: functional, cell-based; summary of the method: as §2
NCI-H460 [8] = test: Cell cycle arrest in human H460 cells assessed as accumulation at G2/M phase after 24 hrs by propidium iodide staining-based flow cytometry; type: functional
Summary of the method: (§4)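 H460 cells treated 24 h at 10 and 20 µM (resveratrol), 0.5 and 1.5 µM, or 0.3 and 3 µM, then analysed for cell cycle phase distribution (G1, S, G2/M).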

NCI-H460 [9] = test: Cell cycle arrest in human H460 cells assessed as accumulation at G2/M phase at 20 uM after 24 hrs by propidium iodide staining-based flow cytometry; type: functional; summary of the method: as §4
NCI-H460 [10] = test: Antitumor activity against human H460 cells xenograft model assessed as tumor growth inhibition at 10 to 20 mg/kg, po administered daily; type: functional; details: dose mg/kg 10-20
NCI-H460 [11] = test: Induction of apoptosis in human H460 cells assessed as cleavage of caspase 3 at 1.5 uM after 24 hrs by Western blot analysis; type: functional, cell-based; summary of the method: as §3
NCI-H460 [12] = test: Upregulation of p34CDC2 protein expression in human H460 cells at 1.5 uM after 24 hrs by Western blot analysis; type: functional, cell-based; summary of the method: as §3
NCI-H460 [13] = test: Induction of apoptosis in human H460 cells at 0.5 to 1.5 uM after 72 hrs by TUNEL assay; type: functional, cell-based; summary of the method: as §2
NCI-H460 [14] = test: Increase in CDKp21 protein expression in human H460 cells at 1.5 uM after 24 hrs by Western blot analysis; type: functional, cell-based; summary of the method: as §3
NCI-H460 [15] = test: Upregulation of cyclin B1 protein expression in human H460 cells at 1.5 uM after 24 hrs by Western blot analysis; type: functional, cell-based; summary of the method: as §3
NCI-H460 [16] = test: Induction of apoptosis in human H460 cells assessed as cleavage of PARP at 1.5 uM after 24 hrs by Western blot analysis; type: functional, cell-based; summary of the method: as §3
NCI-H460 [17] = test: Induction of apoptosis in human H460 cells assessed as CDKp21-p34CDC2 complex formation at 1.5 uM after 24 hrs by immunoprecipitation assay; type: functional, cell-based
Summary of the method: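 H460 cells exposed 24 h at 1.5 µM, lysed in NET buffer (pH 7.4, 0.1% NP40, protease inhibitors) on ice then at 4 °C. Lysate cleared at 10,000g and BCA-quantified. 500 µg immunoprecipitated with anti-cdc2 antibody 2 h at 4 °C, then with protein A-sepharose overnight at 4 °C. Pellets washed, eluted and immunoblotted for p34cdc2 and p21.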

IC50 (NCI-H460 [1]): > 100 µM
SMILES: COc1ccc2c(/C=C/c3cc(OC)c(OC)c(OC)c3)cc(=O)oc2c1

IC50 (NCI-H460 [1]): > 10 µM
SMILES: COc1cc(/C=C/c2cc3ccc(OC)cc3oc2=O)cc(OC)c1

IC50 (NCI-H460 [1]): 0.29 µM
IC50 (A-431): 3.5 µM
SMILES: COc1ccc2c(/C=C/c3cc(C)cc(C)c3)cc(=O)oc2c1
IC50 [2]: 3.5 µM
Activity (NCI-H460 [3]): Active
Activity (NCI-H460 [4]): Active
Activity (NCI-H460 [5]): Active
Activity (NCI-H460 [6]): Active

IC50 (NCI-H460 [1]): > 50 µM
SMILES: COc1ccc2c(/C=C/c3ccc(OCC=C(C)C)cc3)cc(=O)oc2c1

IC50 (NCI-H460 [1]): 11 µM
SMILES: COc1cc(/C=C/c2cc(=O)oc3ccc(OC)cc23)cc(OC)c1

IC50 (NCI-H460 [1]): 12.9 µM
SMILES: COc1cccc(/C=C/c2cc(=O)oc3cc(OC)ccc23)c1

IC50 (NCI-H460 [1]): 12.9 µM
SMILES: Oc1ccc(/C=C/c2cc(O)cc(O)c2)cc1 [RESVERATROL]
Activity (NCI-H460 [7]): inactive
Activity (NCI-H460 [8]): Dose-dependent effect
Activity (NCI-H460 [9]): Active

IC50 (NCI-H460 [1]): 0.45 µM
IC50 (A-431): 3.44 µM
SMILES: COc1cc(/C=C/c2cc(=O)oc3cc(OC)ccc23)cc(OC)c1
inhibition (INH) (NCI-H460 [10]): 50%
IC50 [2]: 3.2 µM
Activity (NCI-H460 [11]): Active
Activity (NCI-H460 [12]): Active
Activity (NCI-H460 [13]): Active
Activity (NCI-H460 [14]): Active
Activity (NCI-H460 [15]): Active
Activity (NCI-H460 [16]): Active
Activity (NCI-H460 [17]): Active

IC50 (NCI-H460 [1]): 27 µM
SMILES: O=c1cc(/C=C/c2cc(O)cc(O)c2)c2ccc(O)cc2o1

IC50 (NCI-H460 [1]): > 50 µM
SMILES: COc1ccc2c(/C=C/c3ccc(OC)c(OC)c3OC)cc(=O)oc2c1

IC50 (NCI-H460 [1]): 2.6 µM
SMILES: COc1cc(/C=C/c2cc(=O)oc3ccccc23)cc(OC)c1
